Where “and” joins values, the source holds several entries; their conditions need not be identical. Identical values can stand only once.
How the values were obtained:
[1] = biological target: T1, Polyunsaturated fatty acid 5-lipoxygenase (Rattus norvegicus) (UniProt P12527); assay: In vitro inhibitory activity against Lipoxygenase in rat neutrophils at a dose of 50 uM
T1 sequence (whole entry): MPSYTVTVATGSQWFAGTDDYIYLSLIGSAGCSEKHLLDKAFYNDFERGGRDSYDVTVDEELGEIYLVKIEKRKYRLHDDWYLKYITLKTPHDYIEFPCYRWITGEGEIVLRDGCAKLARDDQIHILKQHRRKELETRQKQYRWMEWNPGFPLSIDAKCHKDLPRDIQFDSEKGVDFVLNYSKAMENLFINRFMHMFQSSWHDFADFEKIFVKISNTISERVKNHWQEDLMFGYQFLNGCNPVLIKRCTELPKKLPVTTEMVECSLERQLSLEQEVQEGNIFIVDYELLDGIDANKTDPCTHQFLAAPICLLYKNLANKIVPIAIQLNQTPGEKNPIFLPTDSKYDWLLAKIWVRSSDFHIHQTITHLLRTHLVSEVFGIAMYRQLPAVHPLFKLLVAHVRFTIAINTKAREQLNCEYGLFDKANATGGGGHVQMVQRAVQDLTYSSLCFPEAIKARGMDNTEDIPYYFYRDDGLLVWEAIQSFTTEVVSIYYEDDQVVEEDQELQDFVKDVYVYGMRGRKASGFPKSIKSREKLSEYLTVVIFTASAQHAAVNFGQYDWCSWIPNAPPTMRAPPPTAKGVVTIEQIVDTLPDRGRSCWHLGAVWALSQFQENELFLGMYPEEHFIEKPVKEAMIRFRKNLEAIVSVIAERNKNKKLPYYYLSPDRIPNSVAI
Procedure, shortened: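 Neutrophils come from the 4 h pleural exudate of male Wistar-Lewis rats given iv BSA plus intrapleural rabbit anti-BSA IgG. Cells are washed, red cells lysed with NH4Cl, and resuspended at about 5×10^6 cells/0.1 mL in Tris pH 7.4 with NaCl and 1 mM CaCl2. Cells are preincubated with compound 4 min at room temperature.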

[2] = biological target: Cyclooxygenase (Rattus norvegicus) (UniProt P35355+Q63921); assay: In vitro inhibitory activity against Prostaglandin G/H synthase in rat neutrophils at a dose of 50 uM
[3] = species: Rattus norvegicus; assay: Antiinflammatory activity by immune response to collagen II antigen in rats antibody titer was determined by passive hemagglutinination; assay type: functional
Procedure, shortened: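 In rats with bovine type II collagen/incomplete Freund's adjuvant arthritis, the antibody response to collagen II was titred by passive hemagglutination. The delayed-type hypersensitivity component, ear thickness 24 h after intrapinna antigen, was read at day 21.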

[4] = system: Rattus norvegicus; assay: Antiinflammatory activity against collagen II arthritis in rats, activity % inhibition in noninjected paw edema; assay type: functional; design: concentration or dose not given beside the values
Procedure, shortened: (§1)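 Rats immunised with bovine articular-cartilage type II collagen (dissolved in 0.01 M AcOH for 24 h at 4 °C, dialysed against saline) mixed in equal volume with incomplete Freund's adjuvant. Paws were examined weekly for 7 weeks. An animal counted as arthritic at Δ paw volume ≥8.0 (injected paw) or ≥4.0 (noninjected paw). Bone lesions were scored on lateral-projection foot radiographs. 16 rats/group.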

[5] = system: Rattus norvegicus; assay: Tested in vivo for antiinflammatory activity against chronic adjuvant arthritic rat by prophylactic inhibition 2 degree paw after peroral administration of 9 mg/kg of dose; assay type: functional; conditions: route oral
Procedure, shortened: (§2)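 Prophylactic regimen, rats. Adjuvant is heat-killed Mycobacterium tuberculosis ground to a fine powder in paraffin oil (6 mg/mL); 0.1 mL is injected into the left hind paw. Oral drug is given 1 h before adjuvant challenge, then for 21 consecutive days; controls receive methyl cellulose. Left (1°) and right (2°) hind paw volumes are measured by plethysmograph.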

[6] = system: Rattus norvegicus; assay: Compound was tested in vivo for antiinflammatory activity against chronic adjuvant arthritic rat by therapeutic inhibition 1 degree paw after peroral administration of 3.3 mg/kg of dose; assay type: functional; conditions: route oral
[7] = system: Rattus norvegicus; assay: Compound was tested in vivo for antiinflammatory activity against chronic adjuvant arthritic rat by therapeutic inhibition 1 degree paw after peroral administration of 10 mg/kg of dose; assay type: functional; conditions: route oral
[8] = system: Rattus norvegicus; assay: Tested in vivo for antiinflammatory activity against chronic adjuvant arthritic rat by prophylactic inhibition 1 degree paw after peroral administration of 9 mg/kg of dose; assay type: functional; conditions: route oral; procedure, shortened: as §2
[9] = system: Rattus norvegicus; assay: In vivo antiinflammatory activity against rats by RPAR(reverse passive Arthus reaction) synovitis method; assay type: functional; design: concentration or dose not given beside the values
Procedure, shortened: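 Lewis rats, oral drug or placebo 1 h before iv BSA (2.28 mg in saline), then intraarticular rabbit anti-BSA (0.54 mg) into one knee and saline into the other, under light anesthesia. Second oral dose at 3 h; the total of both doses is the calculated dose. About 17 h after induction, subpatellar tissue with synovium is excised and weighed. Response is antibody-minus-saline knee weight, tested by analysis of variance.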

[10] = system: Rattus norvegicus; assay: Compound was tested in vivo for antiinflammatory activity against chronic adjuvant arthritic rat by therapeutic inhibition 2 degree paw after peroral administration of 3.3 mg/kg of dose; assay type: functional; conditions: route oral
[11] = system: Rattus norvegicus; assay: Compound was tested in vivo for antiinflammatory activity against chronic adjuvant arthritic rat by therapeutic inhibition 2 degree paw after peroral administration of 30 mg/kg of dose; assay type: functional; conditions: route oral
[12] = system: Rattus norvegicus; assay: Compound was tested in vivo against chronic adjuvant arthritic rat by prophylactic inhibition 2 degree paw. Relative potency with respect to (8-Benzyl-5-hydroxy-1,3-dimethyl-6-propyl-1H,8H-1,3,4b,8,9-pentaaza-fluorene-2,4,7-trione); assay type: functional
[13] = system: Rattus norvegicus; assay: Compound was tested for intestinal Ulcerogenic effect in rats at a dose of 30 mg/kg; assay type: functional
Procedure, shortened: (§3)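 Normal fed rats were gavaged once daily for three consecutive days at 10–300 mg/kg and killed 24 h after the last dose. Intestines were examined for ulcers, recording incidence per group of 8 and a lesion score (±SE).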

[14] = species: Rattus norvegicus; assay: Antiinflammatory activity on the development of collagen II arthritis in rats, measured based on animals positive for arthritis by the presence of bone lesions; assay type: functional; procedure, shortened: as §1
[15] = system: Rattus norvegicus; assay: Antiinflammatory activity on the development of collagen II arthritis in rats, measured based on animals positive for arthritis by the presence of paw edema; assay type: functional; procedure, shortened: as §1
[16] = system: Rattus norvegicus; assay: Compound was tested in vivo for antiinflammatory activity against chronic adjuvant arthritic rat by prophylactic inhibition 1 degree paw after peroral administration of 36 mg/kg of dose; conditions: po
[17] = system: Rattus norvegicus; assay: Compound was tested in vivo for antiinflammatory activity against chronic adjuvant arthritic rat by prophylactic inhibition 2 degree paw after peroral administration of 36 mg/kg of dose; conditions: po
[18] = system: Rattus norvegicus; assay: Compound was tested for intestinal Ulcerogenic effect in rats, activity expressed as ulcer incidence at a dose of 100 mg/kg; assay type: functional; procedure, shortened: as §3
[19] = system: Rattus norvegicus; assay: Compound was tested for intestinal Ulcerogenic effect in rats, activity expressed as ulcer incidence at a dose of 10 mg/kg; assay type: functional; procedure, shortened: as §3
[20] = system: Rattus norvegicus; assay: Compound was tested for intestinal Ulcerogenic effect in rats, activity expressed as ulcer incidence at a dose of 30 mg/kg; assay type: functional; procedure, shortened: as §3
[21] = system: Rattus norvegicus; assay: Compound was tested for intestinal Ulcerogenic effect in rats, activity expressed as lesion score at a dose of 100 mg/kg; assay type: functional; procedure, shortened: as §3
[22] = system: Rattus norvegicus; assay: Compound was tested for gastric Ulcerogenic effect in rats, activity expressed as lesion length at a dose of 30 mg/kg
[23] = system: Rattus norvegicus; assay: Compound was tested for gastric Ulcerogenic effect in rats, activity expressed as lesion length at a dose of 10 mg/kg
[24] = system: Rattus norvegicus; assay: Compound was tested for gastric Ulcerogenic effect in rats, activity expressed as lesion length at a dose of 100 mg/kg

inhibition [1]	inhibition [2]	Structure (SMILES)	Antibody titer [3]	Inhibition [4]	inhibition in vivo at 9 mg/kg [5]	inhibition in vivo at 3.3 mg/kg [6]	inhibition in vivo at 10 mg/kg [7]	inhibition in vivo at 9 mg/kg [8]	Inhibition [9]	inhibition in vivo at 3.3 mg/kg [10]	inhibition in vivo at 30 mg/kg [11]	Relative potency [12]	Ulcer incidence [13]	Positive [14]	Positive [15]	inhibition in vivo at 36 mg/kg [16]	inhibition in vivo at 36 mg/kg [17]	Ulcer incidence [18]	Ulcer incidence [19]	Ulcer incidence [20]	also measured
21% and 22%	93%	CC(C)=CCc1c(O)n(Cc2ccc(F)cc2)c2nc3c(c(=O)n(C)c(=O)n3C)n2c1=O	8.4	80.6%	35%	21%	38%	22%	29%	43%	87%	4.8	0 number/group	14.3%	21.4%	44%	69%	–	–	–	–
17% and 22%	92%	CC(C)=CCc1c(O)n(Cc2ccccc2)c2nc3c(c(=O)n(C)c(=O)n3C)n2c1=O	10.9	10.1%	76%	24%	54%	30%	26%	42%	83%	3.1 and 4.3	0 number/group	40%	46.7%	–	–	1 number/group	0 number/group	0 number/group	Lesion length [21]: 0.1 mm rat-1; Length [22]: 0 mm rat-1; Length [23]: 0 mm rat-1; Length [24]: 1 mm rat-1
0% and 8%	36%	CCCc1c(O)n(Cc2ccc(F)cc2)c2nc3c(c(=O)n(C)c(=O)n3C)n2c1=O	6.6	54.9%	49%	–	–	42%	53%	–	–	1.2	–	18.8%	31.3%	60%	67%	0 number/group	0 number/group	0 number/group	Lesion length [21]: 0 mm rat-1; Length [22]: 0 mm rat-1; Length [23]: 0 mm rat-1; Length [24]: 0.2 mm rat-1
